Laboratory results: ChEMBL document CHEMBL1154474, “Pharmacophore based discovery of potential antimalarial agent targeting haem detoxification pathway” (Eur J Med Chem, 2008)
“And” between values parts separate entries of the source, which are not always exact repeats. Equal entries are not always repeated. Structures can show the parent of a compound that is named as a salt.

Key:
Plasmodium falciparum [1] = experiment: Antimalarial activity against chloroquine and pyrimethamine-resistant Plasmodium falciparum K1 after 24 hrs by [3H]hypoxanthine uptake; assay type: functional, organism-based
Plasmodium falciparum [2] = experiment: Antimalarial activity against chloroquine-resistant Plasmodium falciparum K1 after 48 hrs by [G-3H]hypoxanthine uptake; assay type: functional, organism-based; conditions: K1, 48 h
Plasmodium falciparum [3] = experiment: Antimalarial activity against chloroquine-resistant Plasmodium falciparum K1 by [3H]hypoxanthine uptake; assay type: functional, organism-based
Plasmodium falciparum [4] = experiment: Antimalarial activity against chloroquine-resistant Plasmodium falciparum K1; assay type: functional, organism-based
Plasmodium falciparum [5] = experiment: Antimalarial activity against chloroquine-resistant Plasmodium falciparum K1 after 72 hrs; assay type: functional, organism-based; conditions: K1, 72 h
[6] = Ionisation constant for the compound; assay type: physicochemical
Summary of the method: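 Spectrophotometric pKa determination on a UV spectrometer, with measurements in buffers from pH 5.8 to 11.2 and in 0.1 M NaOH and 0.1 M HCl. The pH 5.8–8.0 buffers were made from 0.1 M KH2PO4/K2HPO4, and the pH 8.4–11.2 buffers from 0.1 M glycine with 0.1 M NaOH. Two constants (pKa1, pKa2) were reported.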

SMILES	IC50 (Plasmodium falciparum [2])	IC50 (Plasmodium falciparum [4])	also measured
CS(=O)(=O)Nc1ccc(Nc2c3ccc(Cl)cc3nc3cc(Cl)ccc23)cc1	–	–	IC50 (Plasmodium falciparum [1]; Plasmodium falciparum, K1): 0.35 µM
CC(CCCN1CCCC1)Nc1ccnc2cc(Cl)ccc12 (centres undefined) [Chloroquine-pyrolidinyl]	0.0896 µM	–	–
N=C(N)c1ccc(/N=N/Nc2ccc(C(=N)N)cc2)cc1 [DIMINAZENE]	–	–	IC50 (Plasmodium falciparum [3]): 0.19 µM
C[n+]1c2ccccc2cc2[nH]c3c([N+](=O)[O-])cccc3c21	–	6.3 µM	–
CN(CCCNc1nc2ccc(Cl)cc2n2cccc12)CCCNc1nc2ccc(Cl)cc2n2cccc12	–	0.28 µM	–
CCN(CC)CCCC(C)Nc1cc(CCCCCCCCCCc2cc(NC(C)CCCN(CC)CC)c3ccccc3n2)nc2ccccc12 (centres undefined)	–	0.017 µM	–
N=C(N)c1ccc(/C=C/c2ccc(C(=N)N)cc2)cc1 [STILBAMIDINE]	–	–	IC50 (Plasmodium falciparum [3]): 0.027 µM
CCN(CC)CCCC(C)Nc1cc(CCCCCCCCCCCCc2cc(NC(C)CCCN(CC)CC)c3ccccc3n2)nc2ccccc12 (centres undefined)	–	0.016 µM	–
O=C1CC(c2ccc(C(F)(F)F)cc2)CC2C1C(=O)c1cc(Cl)ccc1N2O (centres undefined)	–	–	IC50 (Plasmodium falciparum [5]): 0.4 µM
CN(C)CCCN1c2ccc(NCc3cnc[nH]3)cc2Sc2ccc(Cl)cc21	–	1.8 µM	–
Oc1c(CN2CCCC2)cc(Nc2c3ccccc3nc3cc(Cl)ccc23)cc1CN1CCCC1	0.0091 µM	–	–
NS(=O)(=O)c1ccc(Nc2c3ccc(Cl)cc3nc3cc(Cl)ccc23)cc1	–	–	IC50 (Plasmodium falciparum [1]; Plasmodium falciparum, K1): 0.62 µM
CCN(CC)CCCC(C)NC1=CC=NCC1 (centres undefined)	15.1 µM	–	–
N=C(N)c1ccc(OCCCOc2ccc(C(=N)N)cc2)cc1 [PROPAMIDINE]	–	–	IC50 (Plasmodium falciparum [3]): 0.0056 µM
C[n+]1c2ccccc2cc2[nH]c3cc([N+](=O)[O-])cc([N+](=O)[O-])c3c21	–	0.65 µM	–
C[n+]1c2ccccc2cc2[n-]c3ccccc3c21 [CRYPTOLEPINE HYDROCHLORIDE]	–	100 µM	–
C=CC1CN2CCC1C[C@H]2[C@H](O)c1ccnc2ccc(OC)cc12 (single isomer, unassigned) [QUININE]	0.081 µM	–	–
CC(C)(C)NCc1cc(Nc2ccnc3cc(Cl)ccc23)cc(-c2ccc(Cl)cc2)c1O [TEBUQUINE]	0.013 µM	–	–
CN(C)CCCC(=O)Nc1ccc2c(c1)Sc1ccc(Cl)cc1N2CCCN(C)C	–	2 µM	–
CN(C)c1ccc(Nc2c3ccccc3nc3cc(N)ccc23)cc1	–	–	IC50 (Plasmodium falciparum [1]): 0.8 µM and 0.35 µM
CCCCN(CCCC)CCC(C)c1cc2c(Cl)cc(Cl)cc2c2cc(C(F)(F)F)ccc12 (centres undefined)	0.0028 µM	–	–
CCN(CC)Cc1cc(Nc2ccncc2)ccc1O	1.3 µM	–	–
CNc1ccc(Nc2c3ccccc3nc3cc(Cl)ccc23)cc1	–	–	IC50 (Plasmodium falciparum [1]; Plasmodium falciparum, K1): 1.2 µM
C=CC1CN2CCC1C[C@@H]2[C@@H](O)c1ccnc2ccc(OC)cc12 (single isomer, unassigned) [QUINIDINE]	0.051 µM	–	–
CN(C)CCCN(CCCN(C)C)CCCN1c2ccccc2Sc2ccc(Cl)cc21	–	0.42 µM	–

SMILES	IC50 (Plasmodium falciparum [2])	IC50 (Plasmodium falciparum [4])	also measured
Oc1ccc(Cc2ccnc3cc(Cl)ccc23)cc1CN1CCCC1	0.0115 µM	–	–
CN(C)CCCC(=O)Nc1ccc2c(c1)Sc1ccc(Cl)cc1N2C	–	7 µM	–
CCN(CC)Cc1cc(Nc2ccnc3cc(Cl)ccc23)cc(-c2ccc(Cl)cc2)c1F	0.069 µM	–	–
NCc1cc(Cc2ccnc3cc(Cl)ccc23)ccc1O	0.166 µM	–	–
CN(C)CCCN(C)CCCN1c2ccccc2Sc2ccccc21	–	1 µM	–
CCN(CC)CCCC(C)Nc1c2ccc(Cl)cc2nc2ccc(OC)cc12 (centres undefined) [QUINACRINE]	0.043 µM	–	–
CN(C)CCC/N=C1\CC(c2ccc(Cl)cc2Cl)CC2Nc3ccc(Cl)cc3C(=O)C12 (centres undefined)	–	–	IC50 (Plasmodium falciparum [5]): 0.0095 µM
C=C[C@@H]1CN2CC[C@@H]1C[C@@H]2[C@@H](O)c1ccnc2ccccc12	0.0906 µM	–	–
C[n+]1c2ccc(Cl)cc2cc2[nH]c3cc(Cl)ccc3c21	–	0.045 µM	–
CC(CCCN)Nc1ccnc2cc(Cl)ccc12 (centres undefined) [BIDESETHYL CHLOROQUINE]	1.34 µM	–	–
O=C1CC(c2ccc(Cl)cc2Cl)CC2Sc3ccc(Cl)cc3C(=O)C12 (centres undefined)	–	–	IC50 (Plasmodium falciparum [5]): 0.016 µM
CN(C)c1ccc(Nc2c3ccccc3nc3cc(Cl)ccc23)cc1	–	–	IC50 (Plasmodium falciparum [1]; Plasmodium falciparum, K1): 1.1 µM
Oc1ccc(Nc2ccnc3cc(Cl)ccc23)cc1	2.3 µM	–	–
CCOc1ccc(/C=C/C(=N\NC(=O)c2cccnc2)c2ccc(O)cc2)cc1OC	–	–	pKa [6]: 6.87
CCN(CC)Cc1cc(Cc2ccnc3cc(Cl)ccc23)ccc1O	0.018 µM	–	–
C[n+]1c2ccccc2c(C(=O)O)c2[nH]c3ccc(Br)cc3c21	–	0.26 µM	–
C=C[C@@H]1CN2CC[C@@H]1C[C@H]2[C@H](O)c1ccnc2ccccc12	0.0562 µM	–	–
CS(=O)(=O)Nc1ccc(Nc2c3ccccc3nc3cc(Cl)ccc23)cc1	–	–	IC50 (Plasmodium falciparum [1]; Plasmodium falciparum, K1): 1 µM
CC(c1cc(C(F)(F)F)nc2c(C(F)(F)F)cccc12)C1CCCCN1 (centres undefined)	0.0094 µM	–	–
CC(C)(C)NCc1cc(Cc2ccnc3cc(Cl)ccc23)ccc1O	0.0091 µM	–	–
C[n+]1c2ccc(Br)cc2cc2[nH]c3ccc([N+](=O)[O-])cc3c21	–	100 µM	–
CCN(CC)Cc1cc(Nc2ccnc3cc(Cl)ccc23)cc(-c2ccc(Cl)cc2)c1 [DEHYDROXY TEBAQUINE]	0.0693 µM	–	–
C[n+]1c2ccc(Cl)c(Cl)c2cc2[nH]c3ccccc3c21	–	0.44 µM	–
CCNCc1cc(Cc2ccnc3cc(Cl)ccc23)ccc1O	0.0388 µM	–	–
